According to ChEMBL document CHEMBL1914454, “Novel N-linked aminopiperidine inhibitors of bacterial topoisomerase type II: broad-spectrum antibacterial agents with reduced hERG activity” (J Med Chem, 2011):
≈ marks a conversion by molar mass, not a printed value.

How the values were obtained:
[1] = Volume of distribution in Beagle dog at 3 mg/kg, iv; format: ADME, organism-based, Canis lupus familiaris; design: dose 3 mg/kg, route intravenous; settings: in vivo
Method in brief: (§1)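 Plasma was sampled from 0 to 24 h and drug measured by LC–MS/MS. Parameters came from noncompartmental analysis.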

[2] = molecular target: Voltage-gated inwardly rectifying potassium channel KCNH2 (Homo sapiens, UniProt Q12809); assay: Inhibition of human ERG by ionworks HT assay
Mus musculus [3] = assay: AUC (infinity) in Staphylococcus aureus ARC516 infected in CD1 mouse neutropenic thigh infection model at 48 mg/kg, ip qd by LC-MS/MS analysis; format: ADME, organism-based; design: dose 48 mg/kg, route intraperitoneal, time infinity; settings: in vivo
Method in brief: (§2)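 CD-1 mice made neutropenic with ip cyclophosphamide (150 mg/kg day −4, 100 mg/kg day −1), thigh-infected with S. aureus ARC516 (target 5 × 10⁵ cfu/thigh). Dosed ip once daily starting 2 h post-infection, in 5% dextrose with lactic acid, pH 5.0. Groups of three sacrificed at timed intervals; cardiac-puncture blood; plasma analysed by LC-MS/MS; noncompartmental analysis.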

Staphylococcus aureus [4] = assay: Antibacterial activity against Staphylococcus aureus ARC516 infected in CD1 mouse neutropenic thigh infection model assessed as 1 log reduction in colony forming unit per […] at 36 mg/kg, ip qd administered 2 hrs post-infection measured 24 hrs post-treatment relative to vehicle treated control; format: functional; settings: route intraperitoneal
Method in brief: (§3)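 CD-1 mice were made neutropenic with ip cyclophosphamide, 150 mg/kg at 4 days and 100 mg/kg at 1 day before infection. Methicillin-susceptible strain, target inoculum 5 × 10⁵ cfu/thigh. Groups of five received ip drug q.d. in 5% dextrose with lactic acid, pH 5.0, starting 2 h post-infection; five mice got vehicle. At 24 h, thighs were homogenized, plated on tryptic soy agar and incubated at 37 °C overnight for cfu.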

Staphylococcus aureus [5] = assay: Antibacterial activity against Staphylococcus aureus ARC516 infected in CD1 mouse neutropenic thigh infection model assessed as 1 log reduction in colony forming unit per […] at 48 mg/kg, ip qd administered 2 hrs post-infection measured 24 hrs post-treatment relative to vehicle treated control; format: functional; settings: route intraperitoneal; method in brief: as §3
Staphylococcus aureus [6] = assay: Antibacterial activity against Staphylococcus aureus ARC516 infected in CD1 mouse neutropenic thigh infection model assessed as 1 log reduction in colony forming unit per […] at 12 mg/kg, ip qd administered 2 hrs post-infection measured 24 hrs post-treatment relative to vehicle treated control; format: functional; settings: route intraperitoneal; method in brief: as §3
Streptococcus pneumoniae = assay: Antibacterial activity against penicillin-susceptible Streptococcus pneumoniae D39 after 18 to 24 hrs by broth microdilution method; format: functional
Method in brief: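 CLSI broth microdilution in 2.2% (w/v) Mueller Hinton broth with 0.65% (v/v) lysed horse blood. Compounds diluted from DMSO to 2% DMSO final, 11 doubling dilutions from 64 to 0.06 μg/mL. Incubated at 35 °C for 18−24 h; read at 620 nm.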

[7] = Clearance in Wistar Han rat at 4 mg/kg, iv; format: ADME, organism-based; design: dose 4 mg/kg, route intravenous; settings: in vivo
Method in brief: (§4)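 Groups of three Wistar Han rats received a bolus injection into a cannulated jugular vein. Serial 200 μL whole-blood samples taken over time; plasma drug measured by LC-MS/MS; parameters estimated by noncompartmental analysis.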

[8] = Half life in Beagle dog at 3 mg/kg, iv; format: ADME, organism-based, Canis lupus familiaris; design: dose 3 mg/kg, route intravenous; settings: in vivo; method in brief: as §1
Mus musculus [9] = assay: AUC (infinity) in Staphylococcus aureus ARC516 infected in CD1 mouse neutropenic thigh infection model at 12 mg/kg, ip qd by LC-MS/MS analysis; format: ADME, organism-based; design: time infinity, dose 12 mg/kg, route intraperitoneal; settings: in vivo; method in brief: as §2
[10] = AUC in Wistar Han rat at 4 mg/kg, iv; format: ADME, organism-based; design: dose 4 mg/kg, route intravenous; settings: plasma; method in brief: as §4
[11] = Inhibition of Escherichia coli ATPase activity of topoisomerase 4 ParC/ParE subunit assessed as reduction in inorganic phosphate production after 24 hrs by ammonium molybdate/malachite-green based assay
Method in brief: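 Each reaction contained 0.5 nM each of E. coli ParC and ParE, 0.16 mM ATP and 0.005 mg/mL sheared salmon sperm DNA in 20 mM Tris pH 8.0 with 50 mM ammonium acetate, 8.0 mM MgCl₂, 0.5 mM EDTA, 5 mM DTT, 2.5% glycerol and 0.005% Brij-35. Compound dilution series; 24 h at room temperature. Quenched with malachite green; absorbance read at 650 nm. IC50 is the mean of three replicate experiments.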

[12] = Fraction unbound in human plasma at 10 uM after 16 hrs by equilibrium dialysis
[13] = AUC in Beagle dog at 3 mg/kg, iv; format: ADME, organism-based, Canis lupus familiaris; design: dose 3 mg/kg, route intravenous; settings: plasma; method in brief: as §1
[14] = Clearance in Beagle dog at 3 mg/kg, iv; format: ADME, organism-based, Canis lupus familiaris; design: dose 3 mg/kg, route intravenous; settings: in vivo; method in brief: as §1
Mus musculus [15] = assay: AUC (infinity) in Staphylococcus aureus ARC516 infected in CD1 mouse neutropenic thigh infection model at 24 mg/kg, ip qd by LC-MS/MS analysis; format: ADME, organism-based; design: time infinity, dose 24 mg/kg, route intraperitoneal; settings: in vivo; method in brief: as §2
[16] = Half life in Wistar Han rat at 4 mg/kg, iv; format: ADME, organism-based; design: dose 4 mg/kg, route intravenous; settings: in vivo; method in brief: as §4
Pseudomonas aeruginosa = assay: Antibacterial activity against Pseudomonas aeruginosa PAO1 after 18 to 24 hrs by broth microdilution method; format: functional
Method in brief: (§5)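 Broth microdilution following CLSI guidelines in Mueller Hinton broth. Compounds in DMSO, diluted to 2% DMSO final, 11 doubling dilutions from 64 to 0.06 μg/mL. Incubated at 35 °C for 18−24 h; growth read by absorbance at 620 nm.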

Staphylococcus aureus [17] = assay: Antibacterial activity against Staphylococcus aureus ARC516 infected in CD1 mouse neutropenic thigh infection model assessed as 1 log reduction in colony forming unit per […] at 24 mg/kg, ip qd administered 2 hrs post-infection measured 24 hrs post-treatment relative to vehicle treated control; format: functional; settings: route intraperitoneal; method in brief: as §3
[18] = Octanol-phosphate buffer partition coefficient, log D of the compound at pH 7.4 by LC/MS/UV analysis
[19] = Volume of distribution in Wistar Han rat at 4 mg/kg, iv; format: ADME, organism-based; design: dose 4 mg/kg, route intravenous; settings: in vivo; method in brief: as §4
Staphylococcus aureus [20] = assay: Antibacterial activity against methicillin-susceptible Staphylococcus aureus after 18 to 24 hrs by broth microdilution method; format: functional; method in brief: as §5
Escherichia coli = assay: Antibacterial activity against Escherichia coli W3110 after 18 to 24 hrs by broth microdilution method; format: functional; settings: K-12 substr. W3110; method in brief: as §5
Mus musculus [21] = assay: AUC (infinity) in Staphylococcus aureus ARC516 infected in CD1 mouse neutropenic thigh infection model at 36 mg/kg, ip qd by LC-MS/MS analysis; format: ADME, organism-based; design: dose 36 mg/kg, route intraperitoneal, time infinity; settings: in vivo
Method in brief: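 Plasma exposure in CD-1 mice, measured for analysis of the efficacy studies. Groups of three mice were sacrificed at timed intervals and whole blood was drawn by cardiac puncture. Plasma compound levels were measured by LC–MS/MS, and parameters were estimated by a noncompartmental model.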

[22] = Half life in Wistar Han rat at 3 mg/kg, iv; format: ADME, organism-based; design: dose 3 mg/kg, route intravenous; settings: in vivo
Method in brief: (§6)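 Groups of three Wistar Han rats got a 3 mg/kg iv bolus via a cannulated jugular vein. Serial whole-blood samples were taken at time intervals, and compound in plasma was quantified by LC–MS/MS. Parameters were estimated by a noncompartmental model.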

[23] = AUC in Wistar Han rat at 3 mg/kg, iv; format: ADME, organism-based; design: dose 3 mg/kg, route intravenous; settings: plasma; method in brief: as §6
[24] = Volume of distribution in Wistar Han rat at 3 mg/kg, iv; format: ADME, organism-based; design: dose 3 mg/kg, route intravenous; settings: in vivo; method in brief: as §6
[25] = Oral bioavailability in Beagle dog at 10 mg/kg; format: ADME, organism-based, Canis lupus familiaris; settings: in vivo; method in brief: as §1
[26] = Clearance in Wistar Han rat at 3 mg/kg, iv; format: ADME, organism-based; design: dose 3 mg/kg, route intravenous; settings: in vivo; method in brief: as §6

Sequence of Voltage-gated inwardly rectifying potassium channel KCNH2 (Q12809 whole entry): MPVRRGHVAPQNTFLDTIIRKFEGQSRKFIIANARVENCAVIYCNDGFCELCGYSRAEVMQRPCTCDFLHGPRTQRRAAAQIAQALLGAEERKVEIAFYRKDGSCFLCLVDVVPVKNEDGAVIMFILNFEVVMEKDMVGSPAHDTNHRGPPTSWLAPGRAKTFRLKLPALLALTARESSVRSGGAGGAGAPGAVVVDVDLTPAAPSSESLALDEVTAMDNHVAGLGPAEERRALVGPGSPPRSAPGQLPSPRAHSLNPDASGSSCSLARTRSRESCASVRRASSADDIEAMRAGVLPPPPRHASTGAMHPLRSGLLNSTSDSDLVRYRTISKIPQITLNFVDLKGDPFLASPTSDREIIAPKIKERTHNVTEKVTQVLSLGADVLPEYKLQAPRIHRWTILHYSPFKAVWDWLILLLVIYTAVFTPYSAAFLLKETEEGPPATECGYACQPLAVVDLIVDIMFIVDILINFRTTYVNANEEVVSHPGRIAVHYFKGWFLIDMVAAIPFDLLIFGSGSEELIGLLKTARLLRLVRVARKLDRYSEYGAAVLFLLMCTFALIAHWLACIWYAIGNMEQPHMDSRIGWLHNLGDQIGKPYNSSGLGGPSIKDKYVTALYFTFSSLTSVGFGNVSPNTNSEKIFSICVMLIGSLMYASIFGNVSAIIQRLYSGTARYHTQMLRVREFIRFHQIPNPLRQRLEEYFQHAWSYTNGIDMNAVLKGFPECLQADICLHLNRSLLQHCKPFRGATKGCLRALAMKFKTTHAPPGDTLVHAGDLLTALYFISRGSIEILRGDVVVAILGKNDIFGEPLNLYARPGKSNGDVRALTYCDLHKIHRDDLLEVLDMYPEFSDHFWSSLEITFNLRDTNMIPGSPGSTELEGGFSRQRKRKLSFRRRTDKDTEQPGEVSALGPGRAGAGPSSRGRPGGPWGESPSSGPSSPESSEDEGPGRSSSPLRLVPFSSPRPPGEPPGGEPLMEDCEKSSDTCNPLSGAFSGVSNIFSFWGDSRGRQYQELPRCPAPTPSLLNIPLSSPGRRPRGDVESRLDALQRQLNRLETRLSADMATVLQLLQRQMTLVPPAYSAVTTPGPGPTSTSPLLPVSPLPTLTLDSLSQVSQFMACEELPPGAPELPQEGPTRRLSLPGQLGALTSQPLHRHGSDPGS

MIC (Streptococcus pneumoniae) | IC50 [11] | MIC (Pseudomonas aeruginosa) | MIC (Staphylococcus aureus [20]) | MIC (Escherichia coli) | Structure (SMILES) | IC50 [2] | fraction unbound at 16 h, 10 µM [12] | logD ([18]; octanol/phosphate buffer) | other results
0.06 µg/mL (≈ 0.133 µM) | 5 nM | 4 µg/mL (≈ 8.86 µM) | 0.02 µg/mL (≈ 0.0443 µM) | 0.5 µg/mL (≈ 1.11 µM) | COc1ccc2ncc(=O)n(CCN3CCC(NCc4cc5c(cn4)OCCO5)CC3)c2c1 | 19 µM | 0.57 | 0.93 | Vd [1]: 11 L/kg; AUC (Mus musculus [3]): 1.79 µg/h/mL; FC (Staphylococcus aureus [4]): 1.5; FC (Staphylococcus aureus [5]): 2.79; FC (Staphylococcus aureus [6]): 0.05; clearance [7]: 338 mL/min/kg; half-life [8]: 0.346 days; AUC (Mus musculus [9]): 0.47 µg/h/mL; AUC [10]: 190 ng·h/mL; AUC [13]: 2300 ng·h/mL; clearance [14]: 21 mL/min/kg; AUC (Mus musculus [15]): 0.76 µg/h/mL; half-life [16]: 168 min; FC (Staphylococcus aureus [17]): 1.17; Vd [19]: 32 L/kg; AUC (Mus musculus [21]): 1.17 µg/h/mL
> 8 µg/mL | 780 nM | > 8 µg/mL | > 8 µg/mL | > 8 µg/mL | COc1ccc2c(c1)N(CCN1CCC(NCc3ccc4c(n3)NC(=O)CO4)CC1)C(=O)CC2 | 29 µM | 0.04 | 0.66 | –
0.03 µg/mL (≈ 0.0643 µM) | 0.6 nM | 1 µg/mL (≈ 2.14 µM) | 0.02 µg/mL (≈ 0.0429 µM) | 0.06 µg/mL (≈ 0.129 µM) | COc1ccc2ncc(F)c(CCN3CCC(NCc4ccc5c(n4)NC(=O)CO5)CC3)c2n1 | – | 0.06 | 1.78 | –
8 µg/mL (≈ 17.2 µM) | 26 nM | 8 µg/mL (≈ 17.2 µM) | > 8 µg/mL | 2 µg/mL (≈ 4.3 µM) | COc1ccc2nnc(=O)n(CCN3CCC(NCc4ccc5c(n4)NC(=O)CO5)CC3)c2c1 | – | – | – | –
1 µg/mL (≈ 2.15 µM) | 82 nM | > 8 µg/mL | 2 µg/mL (≈ 4.3 µM) | > 8 µg/mL | COc1ccc2c(C)nc(=O)n(CCN3CCC(NCc4cc5c(cn4)OCCO5)CC3)c2c1 | > 33 µM | – | – | logD ([18]; octanol/water): 0.29

Second part, the compound before the results:

Structure (SMILES) | MIC (Streptococcus pneumoniae) | IC50 [11] | MIC (Pseudomonas aeruginosa) | MIC (Staphylococcus aureus [20]) | MIC (Escherichia coli) | IC50 [2] | fraction unbound at 16 h, 10 µM [12] | logD ([18]; octanol/phosphate buffer) | other results
COc1ccc2c(C)cc(=O)n(CCN3CCC(NCc4cc5c(cn4)OCCO5)CC3)c2c1 | 0.03 µg/mL (≈ 0.0646 µM) | – | > 8 µg/mL | 0.02 µg/mL (≈ 0.0431 µM) | 0.5 µg/mL (≈ 1.08 µM) | 23 µM | – | 1.72 | –
O=C1COc2ccc(CNC3CCN(CCN4C(=O)COc5ccc(F)cc54)CC3)nc2N1 | 0.5 µg/mL (≈ 1.1 µM) | – | 3 µg/mL (≈ 6.59 µM) | 0.25 µg/mL (≈ 0.549 µM) | 0.25 µg/mL (≈ 0.549 µM) | – | 0.17 | 0.9 | –
COc1ccc2c(c1)N(CCN1CCC(NCc3ccc4c(n3)NC(=O)CO4)CC1)C(=O)CO2 | 0.5 µg/mL (≈ 1.07 µM) | 5 nM | 4 µg/mL (≈ 8.56 µM) | 0.13 µg/mL (≈ 0.278 µM) | 0.25 µg/mL (≈ 0.535 µM) | – | 0.11 | 0.87 | –
COc1ccc2c(c1)N(CCN1CCC(NCc3cc4c(cn3)OCCO4)CC1)C(=O)CO2 | 0.25 µg/mL (≈ 0.55 µM) | – | > 8 µg/mL | 0.13 µg/mL (≈ 0.286 µM) | 1 µg/mL (≈ 2.2 µM) | 13 µM | 0.18 | 1.24 | –
N#Cc1ccc2c(c1)N(CCN1CCC(NCc3ccc4c(n3)NC(=O)CO4)CC1)C(=O)CO2 | 0.5 µg/mL (≈ 1.08 µM) | 3.2 nM | 2 µg/mL (≈ 4.32 µM) | 0.13 µg/mL (≈ 0.281 µM) | 0.25 µg/mL (≈ 0.541 µM) | – | – | 0.24 | Vd [1]: 61 L/kg; half-life [22]: 348 min; AUC [23]: 640 ng·h/mL; half-life [8]: 6.92 days; AUC [13]: 3090 ng·h/mL; clearance [14]: 7.8 mL/min/kg; Vd [24]: 23 L/kg; bioavailability [25]: 64%; clearance [26]: 66 mL/min/kg
